# Results published in ChEMBL document CHEMBL5678805, “Intermittent administration of MEK inhibitor GDC-0973 plus PI3K inhibitor GDC-0941 triggers robust apoptosis and tumor growth inhibition” (Cancer Res, 2012).
# Activity calls are given as the source filed them. The rule behind the calls is not given here.
# Tests used:
# [1] = tested on: MOLM-13; assay: Antitumor activity against human MOLM-13 cells harboring FLT3 Y599_D600insFDFREYE and c-Cbl E366_Q409del mutant xenografted in mouse assessed as tumor growth inhibition at 10 mg/kg, po; type: functional; details: read-out: TGI
# Procedure, shortened: (§1)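 Human tumor xenografts in mice were dosed orally at the indicated mg/kg. Tumor volume was measured with calipers as (L×W×W)/2. %TGI = 100 × [1 − (AUC treatment/d)/(AUC vehicle/d)], using the area under the fitted tumor-growth curve per day for each dose group relative to vehicle.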
# [2] = tested on: NCI-H2122; assay: Antitumor activity against human NCI-H2122 cells xenografted in mouse assessed as tumor growth inhibition at 20 mg/kg, po administered once a day for 21 days in presence of 4-(2-(1H-indazol-4-yl)-6-((4-(methylsulfonyl)piperazin-1-yl)methyl)thieno[3,2-d]pyrimidin-4-yl)morpholine; type: functional; details: NCI-H2122, 504 h, time 21 day, read-out: TGI
# Procedure, shortened: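 Mice bearing NCI-H2122 xenografts were given MEK inhibitor, PI3K inhibitor, or both, orally once daily for 21 consecutive days at the doses labeled. Caliper tumor volumes were calculated as (L×W×W)/2. %TGI was derived from the AUC of the fitted growth curve per day relative to vehicle.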
# [3] = tested on: A2058; assay: Antitumor activity against human A2058 cells harboring BRAF V600E/PTEN deletion mutant xenografted in mouse assessed as increase in BimL level at 15 mg/kg, po administered every third day for 21 days and measured after 8 hrs post dose by Western blot analysis; type: functional, organism-based; details: time 512.0 hrs
# [4] = tested on: A2058; assay: Antitumor activity against human A2058 cells harboring BRAF V600E/PTEN deletion mutant xenografted in mouse assessed as suppression of AKT phosphorylation at 15 mg/kg, po administered every third day for 21 days and measured after 72 hrs post dose in presence of 4-(2-(1H-indazol-4-yl)-6-((4-(methylsulfonyl)piperazin-1-yl)methyl)thieno[3,2-d]pyrimidin-4-yl)morpholine by Western blot analysis; type: functional, organism-based; details: time 576.0 hrs
# [5] = tested on: 888-mel; assay: Antiproliferative activity against human 888-mel cells assessed reduction in cell viability incubated for 4 days in presence of 4-(2-(1H-indazol-4-yl)-6-((4-(methylsulfonyl)piperazin-1-yl)methyl)thieno[3,2-d]pyrimidin-4-yl)morpholine by celltiter-glo assay; type: functional; details: time 4 day
# Procedure, shortened: (§2)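 4-day CellTiter-Glo viability read-out on melanoma lines, cells exposed to increasing concentrations of each inhibitor alone and in combination.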
# [6] = target: Casein kinase I; assay: Inhibition of CK1 (unknown origin); type: protein assay, Homo sapiens
# [7] = target: Angiopoietin-1 receptor (Homo sapiens, UniProt Q02763); assay: Inhibition of Tie-2 (unknown origin)
# [8] = tested on: C32; assay: Antiproliferative activity against human C32 cells assessed reduction in cell viability incubated for 4 days in presence of 4-(2-(1H-indazol-4-yl)-6-((4-(methylsulfonyl)piperazin-1-yl)methyl)thieno[3,2-d]pyrimidin-4-yl)morpholine by celltiter-glo assay; type: functional; details: time 4 day; procedure, shortened: as §2
# [9] = target: Serine/threonine-protein kinase B-raf (Homo sapiens, UniProt P15056, V600E); assay: Inhibition of B-RAF V600E (unknown origin)
# [10] = tested on: A-375; assay: Antitumor activity against human A-375 cells harboring BRAF V600E/CDKN2A E61 mutant xenografted in mouse assessed as tumor growth inhibition at 2.5 mg/kg, po; type: functional; details: A-375, read-out: TGI
# Procedure, shortened: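 Mice carrying human tumor xenografts dosed orally once daily for 21 consecutive days. Tumor volume measured by calipers as (L×W×W)/2. %TGI = 100×[1 − AUC(treatment/day)/AUC(vehicle/day)], using the area under the fitted growth curve relative to vehicle.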
# [11] = target: Dual specificity protein kinase CLK3 (Homo sapiens, UniProt P49761); assay: Inhibition of CLK3 (unknown origin)
# [12] = tested on: A-375; assay: Antitumor activity against human A-375 cells xenografted in mouse assessed as decrease in pS6 level at 5 mg/kg, po administered for 4 days and measured after 2 hrs in presence of 4-(2-(1H-indazol-4-yl)-6-((4-(methylsulfonyl)piperazin-1-yl)methyl)thieno[3,2-d]pyrimidin-4-yl)morpholine; type: functional, organism-based; details: time 98.0 hrs
# [13] = target: Casein kinase 2 (Homo sapiens, UniProt P67870+P68400+P19784+Q8NEV1); assay: Inhibition of CK2 (unknown origin); type: protein assay
# [14] = tested on: NCI-H2122; assay: Antitumor activity against human NCI-H2122 cells xenografted in mouse assessed as reduction in ERK phosphorylation at 1 to 10 mg/kg, po administered for 3 days and measured at 24 hrs by Western blot analysis; type: functional; parameters: scale not given: the % may be the effect or the level left; details: time 96 hrs
# Procedure, shortened: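 NCI-H2122 xenograft mice received 3 daily oral doses of 1, 3, 5 or 10 mg/kg. Tumors were collected 2, 8 and 24 h after the last dose, pulverized on dry ice and lysed. Lysates were run on 4–12% SDS-PAGE and transferred to nitrocellulose. p-ERK1/2 and t-ERK1/2 bands were quantified on an Odyssey imager and expressed relative to vehicle-treated mice (0 h).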
# [15] = target: Ribosomal protein S6 kinase alpha-5 (Homo sapiens, UniProt O75582); assay: Inhibition of MSK1 (unknown origin)
# [16] = tested on: SK-OV-3; assay: Antitumor activity against human SK-OV-3 cells harboring FBXW7 R505L and CDKN2A mutant xenografted in mouse assessed as tumor growth inhibition at 5 mg/kg, po; type: functional; details: read-out: TGI; procedure, shortened: as §1
# [17] = tested on: 888-mel; assay: Inhibition of S6 phosphorylation in human 888-mel cells preincubated with compound for 24 hrs followed by compound washout and measured after 2 hrs in presence of 4-(2-(1H-indazol-4-yl)-6-((4-(methylsulfonyl)piperazin-1-yl)methyl)thieno[3,2-d]pyrimidin-4-yl)morpholine by immunoblotting analysis; type: cell-based
# [18] = tested on: 888-mel; assay: Antiproliferative activity against human 888-mel cells harboring BRAF V600E mutant assessed as reduction in cell viability incubated for 96 hrs in presence of 4-(2-(1H-indazol-4-yl)-6-((4-(methylsulfonyl)piperazin-1-yl)methyl)thieno[3,2-d]pyrimidin-4-yl)morpholine; type: functional, cell-based
# [19] = tested on: A2058; assay: Antitumor activity against human A2058 cells xenografted in mouse assessed as effect on S6 phosphorylation at 5 mg/kg, po administered daily for 4 days and measured after 8 hrs; type: functional, organism-based; details: time 104.0 hrs
# [20] = tested on: A-427; assay: Antitumor activity against human A-427 cells harboring […]/LKB1 CDKN2A CTNNB1 T41A SMARCA4 mutant xenografted in mouse assessed as tumor growth inhibition at 5 mg/kg, po; type: functional; details: A-427, read-out: TGI
# [21] = Antitumor activity against human A375.X1 cells harboring BRAF V600E/CDKN2A E61 mutant xenografted in mouse assessed as tumor growth inhibition at 10 mg/kg, po; type: functional; details: A375.X1, read-out: TGI
# Procedure, shortened: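 Single-agent dose ranging in human tumor xenograft mice at 2.5, 5 or 10 mg/kg oral. Tumor volume was measured by caliper as (L×W×W)/2. %TGI = 100×[1 − AUC(treatment/d)/AUC(vehicle/d)] from the fitted growth curve per dose group, relative to vehicle.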
# [22] = target: Tyrosine-protein kinase HCK (Homo sapiens, UniProt P08631); assay: Inhibition of Hck (unknown origin)
# [23] = target: Mitogen-activated protein kinase 1 (Homo sapiens, UniProt P28482); assay: Inhibition of ERK2 (unknown origin)
# [24] = tested on: NCI-H69; assay: Antitumor activity against human NCI-H69 cells harboring RBI E748/PK3CA G106_R108/TP53 E171 mutant xenografted in mouse assessed as tumor growth inhibition at 10 mg/kg, po; type: functional; details: read-out: TGI; procedure, shortened: as §1
# [25] = target: Serine/threonine-protein kinase PAK 6 (Homo sapiens, UniProt Q9NQU5); assay: Inhibition of PAK6 (unknown origin)
# Chain of Serine/threonine-protein kinase PAK 6 (Q9NQU5 whole entry): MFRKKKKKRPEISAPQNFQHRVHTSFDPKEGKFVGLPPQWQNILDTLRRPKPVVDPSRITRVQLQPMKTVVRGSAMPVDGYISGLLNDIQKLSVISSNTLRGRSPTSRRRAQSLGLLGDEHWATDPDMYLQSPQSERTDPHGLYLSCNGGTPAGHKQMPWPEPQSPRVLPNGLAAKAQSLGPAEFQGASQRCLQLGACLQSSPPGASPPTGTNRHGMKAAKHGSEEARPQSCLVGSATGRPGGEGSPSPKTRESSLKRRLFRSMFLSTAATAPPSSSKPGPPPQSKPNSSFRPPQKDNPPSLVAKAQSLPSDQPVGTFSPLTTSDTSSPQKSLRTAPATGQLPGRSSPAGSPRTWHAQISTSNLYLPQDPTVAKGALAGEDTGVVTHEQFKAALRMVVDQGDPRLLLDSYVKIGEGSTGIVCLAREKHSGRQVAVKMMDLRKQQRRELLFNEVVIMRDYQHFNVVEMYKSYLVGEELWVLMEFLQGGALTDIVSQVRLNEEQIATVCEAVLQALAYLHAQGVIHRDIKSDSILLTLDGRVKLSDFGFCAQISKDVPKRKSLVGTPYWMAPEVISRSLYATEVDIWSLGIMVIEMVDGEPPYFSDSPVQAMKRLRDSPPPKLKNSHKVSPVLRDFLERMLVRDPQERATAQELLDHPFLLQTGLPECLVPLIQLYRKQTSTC
# Chain of Angiopoietin-1 receptor (Q02763 whole entry): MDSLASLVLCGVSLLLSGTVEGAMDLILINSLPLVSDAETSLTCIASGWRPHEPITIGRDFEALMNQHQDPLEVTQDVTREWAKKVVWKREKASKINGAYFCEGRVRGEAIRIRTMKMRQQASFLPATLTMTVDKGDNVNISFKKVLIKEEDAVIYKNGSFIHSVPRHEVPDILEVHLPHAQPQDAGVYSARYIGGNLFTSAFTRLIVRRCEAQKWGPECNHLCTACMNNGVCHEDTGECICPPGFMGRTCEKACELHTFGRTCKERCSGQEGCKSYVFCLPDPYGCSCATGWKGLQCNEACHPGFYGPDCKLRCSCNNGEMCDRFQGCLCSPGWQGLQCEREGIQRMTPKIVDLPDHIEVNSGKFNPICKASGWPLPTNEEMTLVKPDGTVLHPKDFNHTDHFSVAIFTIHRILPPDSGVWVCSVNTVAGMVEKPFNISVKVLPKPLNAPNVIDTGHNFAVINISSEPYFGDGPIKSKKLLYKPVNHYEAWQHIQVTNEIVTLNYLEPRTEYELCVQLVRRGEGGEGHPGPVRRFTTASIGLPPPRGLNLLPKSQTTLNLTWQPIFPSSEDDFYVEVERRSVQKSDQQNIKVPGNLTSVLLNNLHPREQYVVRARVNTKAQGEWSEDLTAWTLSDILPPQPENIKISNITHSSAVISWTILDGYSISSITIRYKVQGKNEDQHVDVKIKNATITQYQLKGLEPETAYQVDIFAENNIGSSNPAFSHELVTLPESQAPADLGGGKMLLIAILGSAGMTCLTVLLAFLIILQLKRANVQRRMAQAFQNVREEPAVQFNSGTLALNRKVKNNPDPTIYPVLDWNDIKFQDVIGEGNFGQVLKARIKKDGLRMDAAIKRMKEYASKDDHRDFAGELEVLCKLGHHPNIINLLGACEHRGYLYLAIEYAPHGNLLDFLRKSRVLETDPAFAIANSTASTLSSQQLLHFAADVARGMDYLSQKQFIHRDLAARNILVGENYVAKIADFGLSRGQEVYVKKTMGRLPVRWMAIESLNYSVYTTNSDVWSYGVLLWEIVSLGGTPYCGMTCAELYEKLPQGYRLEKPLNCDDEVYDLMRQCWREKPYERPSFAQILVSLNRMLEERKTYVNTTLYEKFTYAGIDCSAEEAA
# Chain of Serine/threonine-protein kinase B-raf (P15056 2-766 V600E limits assumed): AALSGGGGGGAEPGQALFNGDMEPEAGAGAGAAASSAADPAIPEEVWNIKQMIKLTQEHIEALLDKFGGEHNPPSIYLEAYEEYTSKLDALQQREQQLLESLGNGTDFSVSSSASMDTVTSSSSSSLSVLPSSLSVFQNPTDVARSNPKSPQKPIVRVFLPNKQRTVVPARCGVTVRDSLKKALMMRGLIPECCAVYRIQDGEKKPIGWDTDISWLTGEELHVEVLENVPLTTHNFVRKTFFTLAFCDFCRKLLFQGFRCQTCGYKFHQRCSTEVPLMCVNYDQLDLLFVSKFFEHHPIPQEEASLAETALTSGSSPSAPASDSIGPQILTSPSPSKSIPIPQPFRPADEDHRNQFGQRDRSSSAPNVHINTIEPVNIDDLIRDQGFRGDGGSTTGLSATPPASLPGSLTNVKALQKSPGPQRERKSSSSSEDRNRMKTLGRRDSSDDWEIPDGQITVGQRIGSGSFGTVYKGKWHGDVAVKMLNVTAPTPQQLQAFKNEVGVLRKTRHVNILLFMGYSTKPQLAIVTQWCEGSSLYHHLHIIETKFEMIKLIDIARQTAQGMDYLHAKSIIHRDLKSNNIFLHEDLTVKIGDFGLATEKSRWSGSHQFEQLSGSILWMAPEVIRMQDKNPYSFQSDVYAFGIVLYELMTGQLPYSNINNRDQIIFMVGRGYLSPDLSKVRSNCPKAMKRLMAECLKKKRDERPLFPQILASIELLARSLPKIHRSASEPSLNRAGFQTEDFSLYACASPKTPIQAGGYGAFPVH
# Chain of Ribosomal protein S6 kinase alpha-5 (O75582 whole entry): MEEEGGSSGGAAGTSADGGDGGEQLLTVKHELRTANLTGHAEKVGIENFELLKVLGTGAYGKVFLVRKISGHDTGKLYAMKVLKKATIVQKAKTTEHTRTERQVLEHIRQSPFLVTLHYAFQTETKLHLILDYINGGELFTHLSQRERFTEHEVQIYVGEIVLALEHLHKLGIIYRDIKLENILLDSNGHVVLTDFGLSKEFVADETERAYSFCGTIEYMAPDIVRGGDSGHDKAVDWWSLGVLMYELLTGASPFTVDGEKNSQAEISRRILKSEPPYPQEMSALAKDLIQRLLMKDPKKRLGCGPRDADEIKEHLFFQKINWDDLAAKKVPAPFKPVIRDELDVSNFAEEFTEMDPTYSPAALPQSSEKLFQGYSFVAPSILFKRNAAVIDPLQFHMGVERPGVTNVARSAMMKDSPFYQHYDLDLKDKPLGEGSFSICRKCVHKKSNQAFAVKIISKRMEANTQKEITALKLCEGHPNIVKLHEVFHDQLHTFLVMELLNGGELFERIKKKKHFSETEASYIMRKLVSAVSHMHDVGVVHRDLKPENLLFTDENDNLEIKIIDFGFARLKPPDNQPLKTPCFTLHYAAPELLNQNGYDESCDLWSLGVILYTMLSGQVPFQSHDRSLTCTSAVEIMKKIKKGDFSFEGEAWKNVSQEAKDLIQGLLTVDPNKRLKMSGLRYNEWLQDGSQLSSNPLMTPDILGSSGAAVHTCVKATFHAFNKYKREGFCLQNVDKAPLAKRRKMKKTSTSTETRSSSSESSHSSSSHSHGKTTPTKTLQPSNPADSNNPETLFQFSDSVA
# Chain of Dual specificity protein kinase CLK3 (P49761 whole entry): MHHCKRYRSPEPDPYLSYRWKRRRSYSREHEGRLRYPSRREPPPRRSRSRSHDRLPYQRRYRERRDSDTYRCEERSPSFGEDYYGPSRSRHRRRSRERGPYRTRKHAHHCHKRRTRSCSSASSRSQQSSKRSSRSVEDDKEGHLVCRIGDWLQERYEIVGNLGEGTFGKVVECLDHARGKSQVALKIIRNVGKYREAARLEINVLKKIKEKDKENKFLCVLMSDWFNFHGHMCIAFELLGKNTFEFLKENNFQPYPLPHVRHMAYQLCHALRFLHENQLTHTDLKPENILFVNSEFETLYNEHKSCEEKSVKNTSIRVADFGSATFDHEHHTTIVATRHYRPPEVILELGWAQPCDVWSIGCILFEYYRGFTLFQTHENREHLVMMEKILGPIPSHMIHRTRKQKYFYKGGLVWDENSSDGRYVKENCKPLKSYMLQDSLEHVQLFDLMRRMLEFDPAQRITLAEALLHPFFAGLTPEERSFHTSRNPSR
# Chain of Mitogen-activated protein kinase 1 (P28482 whole entry): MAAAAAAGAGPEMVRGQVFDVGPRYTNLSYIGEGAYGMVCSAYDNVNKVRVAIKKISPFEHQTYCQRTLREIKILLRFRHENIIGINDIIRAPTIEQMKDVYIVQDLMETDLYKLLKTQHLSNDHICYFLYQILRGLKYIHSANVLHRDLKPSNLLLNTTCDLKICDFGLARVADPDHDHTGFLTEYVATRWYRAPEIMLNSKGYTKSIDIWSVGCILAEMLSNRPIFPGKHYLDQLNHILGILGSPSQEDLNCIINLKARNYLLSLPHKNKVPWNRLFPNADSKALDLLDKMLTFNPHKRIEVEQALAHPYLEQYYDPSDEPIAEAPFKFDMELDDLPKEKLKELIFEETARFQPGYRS
# Chain of Tyrosine-protein kinase HCK (P08631 whole entry): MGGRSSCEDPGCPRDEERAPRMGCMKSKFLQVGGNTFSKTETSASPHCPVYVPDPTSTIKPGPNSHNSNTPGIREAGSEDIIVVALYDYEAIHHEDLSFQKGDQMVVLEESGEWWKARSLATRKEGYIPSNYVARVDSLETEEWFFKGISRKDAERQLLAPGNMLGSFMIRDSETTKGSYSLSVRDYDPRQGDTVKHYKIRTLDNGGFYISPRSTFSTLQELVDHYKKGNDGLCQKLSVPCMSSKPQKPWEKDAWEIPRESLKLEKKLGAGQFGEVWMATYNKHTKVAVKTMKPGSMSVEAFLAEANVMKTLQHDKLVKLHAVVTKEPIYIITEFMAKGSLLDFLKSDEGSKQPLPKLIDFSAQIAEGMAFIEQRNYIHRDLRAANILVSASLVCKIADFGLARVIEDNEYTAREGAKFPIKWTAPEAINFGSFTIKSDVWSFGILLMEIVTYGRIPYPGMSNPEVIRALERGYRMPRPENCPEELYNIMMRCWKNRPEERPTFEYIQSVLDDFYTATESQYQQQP
structure (smiles),measurement,setting,value
O=C(c1ccc(F)c(F)c1Nc1ccc(I)cc1F)N1CC(O)([C@@H]2CCCCN2)C1 [COBIMETINIB],inhibition in vivo at 10 mg/kg,[1],36%
same,inhibition in vivo at 20 mg/kg,[2],87%
same,Activity,[3],Active
same,Activity,[4],Active
same,Activity,[5],60%
same,IC50,[6],> 10 µM
same,IC50,[7],> 10 µM
same,Activity,[8],60%
same,IC50,[9],> 10 µM
same,inhibition in vivo at 2.5 mg/kg,[10],98%
same,IC50,[11],> 10 µM
same,Activity,[12],Active
same,IC50,[13],> 10 µM
same,Activity,[14],73%
same,IC50,[15],> 10 µM
same,inhibition in vivo at 5 mg/kg,[16],69%
same,inhibition,[17],Active
same,Activity,[18],inactive
same,Activity,[19],Active
same,inhibition in vivo at 5 mg/kg,[20],-137%
same,inhibition in vivo at 10 mg/kg,[21],104%
same,IC50,[22],> 10 µM
same,IC50,[23],> 10 µM
same,inhibition in vivo at 10 mg/kg,[24],38%
same,IC50,[25],> 10 µM
